One block for each compound: values may come before it.
Columns and labels:
[1] = biological target: JAK1/TYK2 (Homo sapiens, UniProt P23458+P29597); experiment: Inhibition of JAK1/TYK2 in human Kit225 T cells assessed as inhibition of STAT phosphorylation by luciferase reporter assay; type: cell-based
In short: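 T-cells carrying a stably integrated STAT-dependent luciferase reporter were stimulated with IFNα or IL-23 to measure TYK2/JAK1-dependent signalling. Dose–response curves gave IC50.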

[2] = biological target: Non-receptor tyrosine-protein kinase TYK2 (Homo sapiens, UniProt P29597); experiment: Inhibition of TYK2 in human whole blood assessed as decrease in IFNalpha-induced STAT5 phosphorylation preincubated for 1 hr followed by stimulation with IFN-alpha for 15 mins by fluorescence analysis; type: tissue-based
Non-receptor tyrosine-protein kinase TYK2 (Homo sapiens, UniProt P29597), sequence (P29597 whole entry): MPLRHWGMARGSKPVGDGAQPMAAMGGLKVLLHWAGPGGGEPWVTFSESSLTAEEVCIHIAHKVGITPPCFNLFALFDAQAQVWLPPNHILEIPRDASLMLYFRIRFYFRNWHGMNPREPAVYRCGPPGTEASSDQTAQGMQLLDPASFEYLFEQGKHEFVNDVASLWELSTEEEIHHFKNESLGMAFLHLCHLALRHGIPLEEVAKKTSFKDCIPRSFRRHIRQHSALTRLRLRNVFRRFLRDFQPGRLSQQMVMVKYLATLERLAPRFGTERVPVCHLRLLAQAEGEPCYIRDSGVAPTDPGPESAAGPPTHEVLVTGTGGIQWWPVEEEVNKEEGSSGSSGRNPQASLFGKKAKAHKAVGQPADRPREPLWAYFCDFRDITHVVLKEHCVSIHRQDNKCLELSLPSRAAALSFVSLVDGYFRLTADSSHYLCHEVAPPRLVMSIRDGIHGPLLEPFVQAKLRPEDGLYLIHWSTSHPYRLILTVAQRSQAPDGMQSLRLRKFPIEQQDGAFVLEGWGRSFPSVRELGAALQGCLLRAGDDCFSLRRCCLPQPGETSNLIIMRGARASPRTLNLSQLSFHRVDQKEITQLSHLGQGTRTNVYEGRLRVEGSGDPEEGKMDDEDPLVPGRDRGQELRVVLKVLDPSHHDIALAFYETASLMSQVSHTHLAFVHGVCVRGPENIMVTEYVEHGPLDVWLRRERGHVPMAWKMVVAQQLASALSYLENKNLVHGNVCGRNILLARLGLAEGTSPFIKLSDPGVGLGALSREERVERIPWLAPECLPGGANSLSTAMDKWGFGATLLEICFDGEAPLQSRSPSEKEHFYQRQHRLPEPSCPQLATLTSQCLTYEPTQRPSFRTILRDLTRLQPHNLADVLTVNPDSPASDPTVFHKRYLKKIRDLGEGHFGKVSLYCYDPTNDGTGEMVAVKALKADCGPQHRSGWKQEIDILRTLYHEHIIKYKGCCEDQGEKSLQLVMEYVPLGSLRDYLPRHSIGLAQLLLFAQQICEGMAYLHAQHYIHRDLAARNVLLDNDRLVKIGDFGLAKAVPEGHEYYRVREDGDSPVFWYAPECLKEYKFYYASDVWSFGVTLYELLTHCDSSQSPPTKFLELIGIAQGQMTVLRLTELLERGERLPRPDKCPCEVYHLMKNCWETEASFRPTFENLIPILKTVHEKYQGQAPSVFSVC
In short: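 Human whole blood stimulated with IFNα; STAT5 phosphorylation was read in cells by staining and flow cytometry. IC50 from dose–response; mean of at least three experiments.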

[3] = Metabolic stability in mouse liver microsomes assessed as compound remaining incubated for 10 mins; type: ADME, Microsome; settings: read-out: Stability
In short: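 Mouse liver microsomal stability, reported as percent of parent remaining after a 10 min incubation. Values are means of at least three experiments unless otherwise noted.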

[4] = biological target: Non-receptor tyrosine-protein kinase TYK2 (Mus musculus, UniProt Q9R117); experiment: Inhibition of TYK2 in mouse whole blood assessed as decrease in IFNalpha-induced STAT1 phosphorylation preincubated for 1 hr followed by stimulation with IFN-alpha for 15 mins by fluorescence analysis; type: tissue-based
Non-receptor tyrosine-protein kinase TYK2 (Mus musculus, UniProt Q9R117), sequence (Q9R117 whole entry): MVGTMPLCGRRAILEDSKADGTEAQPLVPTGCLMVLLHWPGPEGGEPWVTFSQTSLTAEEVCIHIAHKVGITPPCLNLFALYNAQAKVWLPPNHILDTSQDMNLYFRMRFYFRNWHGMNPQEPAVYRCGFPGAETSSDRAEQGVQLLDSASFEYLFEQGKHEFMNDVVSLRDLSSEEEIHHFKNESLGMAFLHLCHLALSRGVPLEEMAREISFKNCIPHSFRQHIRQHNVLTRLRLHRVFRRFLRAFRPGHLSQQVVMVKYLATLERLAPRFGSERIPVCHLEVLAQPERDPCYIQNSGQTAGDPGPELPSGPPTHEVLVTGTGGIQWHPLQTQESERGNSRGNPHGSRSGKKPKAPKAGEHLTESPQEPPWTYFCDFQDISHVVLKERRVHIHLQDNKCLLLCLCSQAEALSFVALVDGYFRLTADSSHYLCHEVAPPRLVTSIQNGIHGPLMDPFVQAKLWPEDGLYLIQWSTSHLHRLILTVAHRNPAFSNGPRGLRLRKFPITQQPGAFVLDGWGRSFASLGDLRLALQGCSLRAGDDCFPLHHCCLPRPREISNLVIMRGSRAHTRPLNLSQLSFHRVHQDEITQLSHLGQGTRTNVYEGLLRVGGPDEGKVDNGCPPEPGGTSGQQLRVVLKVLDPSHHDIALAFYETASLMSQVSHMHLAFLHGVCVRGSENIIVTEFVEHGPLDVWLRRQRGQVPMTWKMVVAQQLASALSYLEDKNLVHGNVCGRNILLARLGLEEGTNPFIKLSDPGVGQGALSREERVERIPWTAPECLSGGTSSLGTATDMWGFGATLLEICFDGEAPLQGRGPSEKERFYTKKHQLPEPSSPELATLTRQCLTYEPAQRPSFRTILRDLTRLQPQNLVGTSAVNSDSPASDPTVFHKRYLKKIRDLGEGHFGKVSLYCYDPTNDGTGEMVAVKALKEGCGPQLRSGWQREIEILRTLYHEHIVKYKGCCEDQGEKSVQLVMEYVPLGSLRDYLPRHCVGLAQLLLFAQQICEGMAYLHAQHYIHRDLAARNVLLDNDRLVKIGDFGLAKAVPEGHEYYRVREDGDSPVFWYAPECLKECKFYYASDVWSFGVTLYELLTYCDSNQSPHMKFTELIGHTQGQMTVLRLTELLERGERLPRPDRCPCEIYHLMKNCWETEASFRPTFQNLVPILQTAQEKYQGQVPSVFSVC
In short: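 Mouse whole blood stimulated with IFNα; STAT1 phosphorylation was measured by cellular staining and flow cytometry. Read as IC50.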

[5] = Permeability coefficient, Kp across apical to basolateral side in human Caco2 cells; type: ADME, cell-based; settings: Caco-2, read-out: permeability
In short: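 Caco-2 monolayer permeability measured in both directions, apical-to-basal and basal-to-apical, reported as Pc in nm/s. An efflux ratio was calculated from the two directions.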

[6] = biological target: Voltage-gated inwardly rectifying potassium channel KCNH2 (Homo sapiens, UniProt Q12809); experiment: Inhibition of human ERG by in vitro ion channel flux assay
Voltage-gated inwardly rectifying potassium channel KCNH2, sequence (Q12809 whole entry): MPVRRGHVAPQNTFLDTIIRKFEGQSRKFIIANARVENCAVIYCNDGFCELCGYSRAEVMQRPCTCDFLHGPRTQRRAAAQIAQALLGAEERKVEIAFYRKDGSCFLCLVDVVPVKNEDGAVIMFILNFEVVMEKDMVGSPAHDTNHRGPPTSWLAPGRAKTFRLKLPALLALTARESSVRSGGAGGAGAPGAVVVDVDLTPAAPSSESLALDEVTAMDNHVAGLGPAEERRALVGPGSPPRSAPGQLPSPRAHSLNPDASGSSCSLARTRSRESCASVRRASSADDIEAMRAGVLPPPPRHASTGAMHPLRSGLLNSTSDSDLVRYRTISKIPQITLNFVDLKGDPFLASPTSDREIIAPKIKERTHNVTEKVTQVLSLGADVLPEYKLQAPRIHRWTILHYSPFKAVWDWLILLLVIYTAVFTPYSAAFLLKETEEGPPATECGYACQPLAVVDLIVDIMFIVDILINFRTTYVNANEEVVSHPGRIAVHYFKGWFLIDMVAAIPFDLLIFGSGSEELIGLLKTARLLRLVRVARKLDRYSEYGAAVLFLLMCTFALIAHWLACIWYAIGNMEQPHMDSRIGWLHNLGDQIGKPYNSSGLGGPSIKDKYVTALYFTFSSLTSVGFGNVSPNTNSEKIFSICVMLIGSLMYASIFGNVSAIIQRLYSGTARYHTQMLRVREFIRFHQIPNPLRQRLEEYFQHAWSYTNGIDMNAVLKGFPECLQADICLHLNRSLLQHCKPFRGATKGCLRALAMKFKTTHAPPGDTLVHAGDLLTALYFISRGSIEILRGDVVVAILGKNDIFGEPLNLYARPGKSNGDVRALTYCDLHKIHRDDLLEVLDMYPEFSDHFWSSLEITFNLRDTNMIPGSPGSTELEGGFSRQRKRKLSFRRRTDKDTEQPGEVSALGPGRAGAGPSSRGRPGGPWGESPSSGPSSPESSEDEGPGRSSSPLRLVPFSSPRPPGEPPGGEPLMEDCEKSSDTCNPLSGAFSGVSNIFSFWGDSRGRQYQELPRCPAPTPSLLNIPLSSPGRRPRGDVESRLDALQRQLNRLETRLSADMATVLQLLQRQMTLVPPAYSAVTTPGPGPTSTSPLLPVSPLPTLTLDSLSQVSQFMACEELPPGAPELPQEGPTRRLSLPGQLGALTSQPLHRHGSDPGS

JAK1/TYK2, sequence (P23458 whole entry): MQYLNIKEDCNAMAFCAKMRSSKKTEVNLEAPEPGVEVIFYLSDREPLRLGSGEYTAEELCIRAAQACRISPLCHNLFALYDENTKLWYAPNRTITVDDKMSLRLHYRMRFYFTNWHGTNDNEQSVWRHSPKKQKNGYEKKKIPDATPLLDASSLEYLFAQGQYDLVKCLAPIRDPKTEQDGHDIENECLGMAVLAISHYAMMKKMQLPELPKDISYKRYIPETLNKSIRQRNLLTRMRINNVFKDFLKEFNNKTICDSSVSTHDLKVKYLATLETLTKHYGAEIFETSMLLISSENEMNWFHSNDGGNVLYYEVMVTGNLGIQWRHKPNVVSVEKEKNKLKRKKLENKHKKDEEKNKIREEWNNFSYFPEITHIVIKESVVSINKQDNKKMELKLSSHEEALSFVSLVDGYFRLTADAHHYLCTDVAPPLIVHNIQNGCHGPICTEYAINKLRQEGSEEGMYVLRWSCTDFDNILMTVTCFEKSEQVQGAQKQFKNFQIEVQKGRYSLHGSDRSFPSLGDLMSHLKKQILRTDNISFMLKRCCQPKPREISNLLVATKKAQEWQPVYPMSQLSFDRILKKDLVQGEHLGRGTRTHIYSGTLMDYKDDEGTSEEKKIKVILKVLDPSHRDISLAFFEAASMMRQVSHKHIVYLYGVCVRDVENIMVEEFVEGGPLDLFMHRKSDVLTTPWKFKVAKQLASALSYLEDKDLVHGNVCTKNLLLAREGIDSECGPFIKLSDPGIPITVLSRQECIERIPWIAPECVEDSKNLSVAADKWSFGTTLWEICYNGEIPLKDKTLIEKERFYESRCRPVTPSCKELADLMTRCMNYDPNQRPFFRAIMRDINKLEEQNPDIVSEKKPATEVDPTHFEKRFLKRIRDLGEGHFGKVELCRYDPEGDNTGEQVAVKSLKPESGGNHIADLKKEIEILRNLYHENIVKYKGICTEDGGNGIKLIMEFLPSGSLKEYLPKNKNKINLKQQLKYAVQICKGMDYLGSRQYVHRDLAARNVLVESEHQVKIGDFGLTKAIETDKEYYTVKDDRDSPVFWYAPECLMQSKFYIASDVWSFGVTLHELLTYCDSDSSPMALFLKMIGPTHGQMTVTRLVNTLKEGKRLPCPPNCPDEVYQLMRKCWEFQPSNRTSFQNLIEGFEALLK
JAK1/TYK2, sequence (P29597 whole entry): as the sequence (P29597 whole entry) above

IC50 [1]: 0.22 µM
IC50 [2]: 0.27 µM
SMILES: CNC(=O)c1cnc(Nc2cc(C)c(F)cn2)cc1Nc1cccc(C(=O)NCCO)c1OC

IC50 [1]: 0.004 µM
IC50 [2]: 0.012 µM
remaining at 10 min [3]: 80%
IC50 [4]: 0.13 µM
SMILES: CNC(=O)c1cnc(Nc2cc(C)c(F)cn2)cc1Nc1cccc(-c2ncn(C)n2)c1OC

IC50 [1]: 0.063 µM
IC50 [2]: 0.12 µM
SMILES: CNC(=O)c1cnc(Nc2ccc(F)cn2)cc1Nc1cccc(C(N)=O)c1OC

IC50 [1]: 0.012 µM
IC50 [2]: 0.069 µM
Papp A→B [5]: 16 nm/s
remaining at 10 min [3]: 78%
IC50 [4]: 0.7 µM
SMILES: CNC(=O)c1cnc(Nc2ccc(C(F)(F)F)cn2)cc1Nc1cccc(-c2ncn(C)n2)c1OC
IC50 [6]: 16 µM

IC50 [2]: > 10 µM
SMILES: [2H]C([2H])([2H])NC(=O)c1nnc(NC(=O)C2CC2)cc1Nc1cccc(-c2ncn(C)n2)c1

IC50 [1]: 0.007 µM
IC50 [2]: 0.04 µM
remaining at 10 min [3]: 63%
IC50 [4]: 0.32 µM
SMILES: CNC(=O)c1cnc(Nc2cc(C)c(F)cn2)cc1Nc1cccc(-c2n[nH]c(C)n2)c1OC

IC50 [1]: 0.022 µM
IC50 [2]: 0.18 µM
SMILES: CNC(=O)c1cnc(Nc2cc(C)c(F)cn2)cc1Nc1cccc(C(=O)NCc2ccccn2)c1OC

IC50 [1]: 0.012 µM
IC50 [2]: 0.019 µM
Papp A→B [5]: < 15 nm/s
remaining at 10 min [3]: 73%
IC50 [4]: 0.73 µM
SMILES: CNC(=O)c1cnc(Nc2cc(C)nc(C)n2)cc1Nc1cccc(-c2ncn(C)n2)c1OC

IC50 [1]: 0.008 µM
IC50 [2]: 0.023 µM
remaining at 10 min [3]: 51%
IC50 [4]: 0.31 µM
SMILES: CNC(=O)c1cnc(Nc2cc(C)c(F)cn2)cc1Nc1cccc(-c2nc[nH]n2)c1OC

IC50 [1]: 0.078 µM
IC50 [2]: 0.23 µM
Papp A→B [5]: 50 nm/s
SMILES: CNC(=O)c1cnc(Nc2ccc(F)cn2)cc1Nc1cccc(C(=O)NC)c1OC

Second part, the compound before the results:

SMILES: CNC(=O)c1cnc(Nc2cc(C)c(F)cn2)cc1Nc1cccc(C(=O)NCCN2CCOCC2)c1OC
IC50 [1]: 0.051 µM
IC50 [2]: 0.16 µM

SMILES: CNC(=O)c1cnc(Nc2cc(C)c(F)cn2)cc1Nc1cccc(C(=O)N(C)C)c1OC
IC50 [1]: 0.13 µM
IC50 [2]: 0.75 µM

SMILES: CNC(=O)c1cnc(Nc2cc(C)c(F)cn2)cc1Nc1cccc(C(=O)NC)c1OC
IC50 [1]: 0.047 µM
IC50 [2]: 0.14 µM

SMILES: CCNC(=O)c1cccc(Nc2cc(Nc3cc(C)c(F)cn3)ncc2C(=O)NC)c1OC
IC50 [1]: 0.028 µM
IC50 [2]: 0.28 µM

SMILES: CNC(=O)c1cccc(Nc2cc(Nc3ccc(F)cn3)ncc2C(=O)NC)c1
IC50 [1]: 7.5 µM
IC50 [2]: > 10 µM

SMILES: CNC(=O)c1cnc(Nc2cc(C)c(F)cn2)cc1Nc1cccc(-c2nnco2)c1OC
IC50 [1]: 0.015 µM
IC50 [2]: 0.17 µM
remaining at 10 min [3]: 46%
IC50 [4]: 0.522 µM

— ChEMBL document CHEMBL4376812 (J Med Chem, 2019)
